Source: ChEMBL document CHEMBL1126800, “Preparation of substituted N-phenyl-4-aryl-2-pyrimidinamines as mediator release inhibitors” (J Med Chem, 1993)

Organism: Homo sapiens
Experiment: In vitro inhibition of histamine release from human basophils
Assay type: functional, organism-based
Conditions: Homo sapiens
In short: (§1)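 Human basophils separated from leukocytes were incubated with test compound, then challenged with anti-IgE or antigen (Lichtenstein method). Histamine release was measured against controls and blanks. IC50 is the concentration lowering histamine release by 50%.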

| IC50 [nM] | SMILES |
| --- | --- |
| 2800 | Nc1ccc(Nc2nccc(-c3cccnc3)n2)cc1 |
| 700 | Cc1cc(C)cc(Nc2nccc(-c3ccco3)n2)c1 |
| 1500 | COc1cccc(Nc2nccc(-c3ccc(C)o3)n2)c1 |
| 900 | CC(=O)N(C)c1ccc(Nc2nccc(-c3cccnc3)n2)cc1 |
| 700 | Cc1cccc(Nc2nccc(-c3ccccn3)n2)c1 |
| 4900 | Cc1cc(-c2ccnc(Nc3ccc(N(C)C)cc3)n2)c(C)o1 |
| 4100 | CC(=O)c1cccc(Nc2nccc(-c3cccnc3)n2)c1 |
| 1400 | Cc1cccc(Nc2nccc(-c3ccc(C)s3)n2)c1 |
| 900 | c1ccc(Nc2nccc(-c3cccnc3)n2)cc1 |
| 100 | c1cc(Nc2nccc(-c3cccnc3)n2)cc(OCCn2ccnc2)c1 |
| 2800 | COc1cccc(Nc2nccc(-c3cc4ccccc4o3)n2)c1 |
| 5900 | Cc1cc(-c2ccco2)nc(Nc2ccc(N(C)C)cc2)n1 |
| 1900 | CCc1ccc(Nc2nccc(-c3cnccn3)n2)cc1 |
| 1100 | CCc1cccc(Nc2nccc(-c3ccsc3)n2)c1 |
| 1500 | CC(=O)Nc1ccc(Nc2nccc(-c3ccccn3)n2)cc1 |
| > 24000 | COc1cccc(Nc2nc(C)cc(-c3ccncc3)n2)c1 |
| 3500 | CC1CCN(c2cccc(Nc3nccc(-c4cccs4)n3)c2)CC1 |
| > 6000 | CCN(CC)CCOc1ccccc1Nc1nccc(-c2cccnc2)n1 |
| 2100 | CN(C)c1ccc(Nc2nccc(-c3ccsc3)n2)cc1 |

| IC50 [nM] | SMILES |
| --- | --- |
| > 24000 | COc1cccc(Nc2nccc(-c3sccc3C)n2)c1 |
| 4300 | c1csc(-c2ccnc(Nc3ccc(-n4ccnc4)cc3)n2)c1 |
| 1200 | CCN(CC)CCOc1cccc(Nc2nccc(-c3ccccn3)n2)c1 |
| > 24000 | Cc1cc(-c2ccncc2)nc(Nc2cccc(N(C)C)c2)n1 |
| 200 | CCN(CC)CCOc1ccc(Nc2nccc(-c3ccncc3)n2)cc1 |
| 24800 | Cc1cc(-c2ccc(C)s2)nc(Nc2ccccc2)n1 |
| 1000 | Fc1cccc(Nc2nccc(-c3ccccn3)n2)c1 |
| 1300 | CCN(CC)CCOc1ccc(Nc2nccc(-c3ccco3)n2)cc1 |
| 1700 | COc1ccc(Nc2nccc(-c3cccnc3)n2)cc1 |
| 500 | CC1CCN(c2ccc(Nc3nccc(-c4cccnc4)n3)cc2)CC1 |
| 900 | c1ccc(Nc2nccc(-c3ccncc3)n2)cc1 |
| 5900 | Cc1ccc(Nc2nccc(-c3ccccn3)n2)cc1C |
| 300 | COc1cccc(Nc2nccc(-c3cccnc3)n2)c1 |
| 1400 | CCc1cccc(Nc2nccc(-c3ccccn3)n2)c1 |
| 400 | FC(F)(F)c1cc(Nc2nccc(-c3ccncc3)n2)ccc1-n1ccnc1 |
| 100 | c1cc(Nc2nccc(-c3cccs3)n2)cc(OCCn2ccnc2)c1 |
| 300 | Cc1cccc(Nc2nccc(-c3cccs3)n2)c1 |
| 3700 | CN(C)c1ccc(Nc2nccc(-c3ccncc3)n2)cc1 |
| 3300 | CN(C)c1ccc(Nc2nccc(-c3ccccn3)n2)cc1 |

| SMILES | IC50 [nM] |
| --- | --- |
| c1ccc(-c2ccnc(Nc3cccc(-n4ccnc4)c3)n2)nc1 | 300 |

Organism: Homo sapiens
Experiment: In vitro inhibition of histamine release from human basophils; H= Compound interfered with the histamine assay
Assay type: functional, organism-based
Conditions: not given
In short: as §1

| SMILES | IC50 |
| --- | --- |
| CNc1ccc(Nc2nccc(-c3ccncc3)n2)cc1.Cl.Cl | Compound interfered with the histamine assay |

Organism: Homo sapiens
Experiment: Tested for in vitro cell leukotriene C4 release inhibition by radioimmunoassay
Assay type: functional, organism-based
Conditions: not given
In short: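 Basophils were incubated with compound and challenged. LTC4 release was measured by radioimmunoassay, with duplicate samples processed per the [3H] LTC4 RIA kit procedure. Histamine release was measured simultaneously on a second portion of the same cells. IC50 is from n = 5.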

| SMILES | IC50 [nM] |
| --- | --- |
| c1ccc(-c2ccnc(Nc3cccc(-n4ccnc4)c3)n2)nc1 | 205 |

System: Mus musculus
Experiment: Tested for in vivo activity in mouse by passive cutaneous anaphylaxis (PCA) test
Assay type: functional
Conditions: read-out: ID50 (the source's name)
In short: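 Mouse passive cutaneous anaphylaxis test with oral dosing of compound. Read at times of […] after dosing. Value expressed as ID50 in mg/kg.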

| SMILES | ED50 [mg/kg] |
| --- | --- |
| c1ccc(-c2ccnc(Nc3cccc(-n4ccnc4)c3)n2)nc1 | 50 |

System: not listed separately
Experiment: Tested for toxic concentration in mice
Assay type: ADME, organism-based
Conditions: mouse, in vivo

| SMILES | LD50 [mg/kg] |
| --- | --- |
| c1ccc(-c2ccnc(Nc3cccc(-n4ccnc4)c3)n2)nc1 | 800 |
